From ChEMBL document CHEMBL1141431, “Brandisianins A-F, isoflavonoids isolated from Millettia brandisiana in a screening program for death-receptor expression enhancement activity” (J Nat Prod, 2007)
Activity calls are given as the source filed them. The calls are words filed in the database; no cut-off is given here.

Columns and labels:
HeLa = test: Cytotoxicity against human HeLa cells; format: functional, cell-based
DLD-1 [1] = test: Cytotoxicity against human DLD1 cells; format: functional, cell-based
DLD-1 [2] = test: Activation of death-receptor 5 expression in human DLD-1/ SacI cells at 17.5 uM by luciferase assay relative to control; format: functional, cell-based
Method in brief: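 DLD-1/SacI (human colon cancer line stably carrying human DR5 promoter–luciferase construct) seeded in RPMI with 10% FBS, 24 h at 37 °C, 5% CO2. Treated with samples (17.5 and 35.0 µM) 24 h. Lysed, luciferase substrate added, luminescence read. Activity expressed as light intensity relative to EtOH-treated control cells. Luteolin 17.5 µM as positive control. Means, n = 3 ± SD.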

DLD-1 [3] = test: Activation of death-receptor 5 expression in human DLD-1/ SacI cells at 35.0 uM by luciferase assay relative to control; format: functional
Method in brief: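 DLD-1 human colon cancer cells stably carrying pDR5/SacI (human DR5 promoter–luciferase) plated at 2 × 10^5 cells/well in RPMI with 10% FBS, 24 h at 37 °C, 5% CO2, then exposed 24 h to compound (tested at 17.5 and 35.0 µM). Lysed, luciferase substrate added, luminescence read; activity as relative light intensity versus EtOH-treated control cells; luteolin 17.5 µM positive control; n = 3.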

SMILES	IC50 (HeLa) [µM]	IC50 (DLD-1 [1]) [µM]	Activity (DLD-1 [2])	Fold change (DLD-1 [3])
COc1cc(-c2coc3c(CC=C(C)C)c(O)cc(O)c3c2=O)c(OC)cc1O [BRANDISIANIN C]	19.1	> 25		
COc1cc(-c2coc3c4c(cc(O)c3c2=O)O[C@@](C)(CO)C=C4)c(OC)cc1O [BRANDISIANIN D]	> 25	> 25	Active	3
C=C(C)[C@H]1Cc2c(cc(O)c3c(=O)c(-c4cc(OC)c(O)cc4OC)coc23)O1 [BRANDISIANIN B]	9.7	> 25		
COc1cc(-c2coc3cc(O)cc(O)c3c2=O)c(OC)cc1O [OLIBERGIN A]	> 25	> 25		
COc1cc(-c2coc3cc(O)c(CC=C(C)C)c(O)c3c2=O)c(OC)cc1O [VIRIDIFLORIN]	> 25	> 25		
Oc1cc(O)c2c(c1)O[C@H](c1ccc(O)c(O)c1)[C@H](O)C2 [(-)-EPICATECHIN]	> 25	> 25		
O=C1C[C@@H](c2ccc(O)cc2)Oc2cc(O)cc(O)c21 [NARINGENIN]	> 25	> 25		
COc1cc2c(cc1O)[C@@H]1Oc3c(cc(OC)c(OC)c3O)[C@@H]1CO2 [BRANDISIANIN F]	> 25	> 25		
COc1cc(-c2coc3c(C/C=C(\C)CO)c(O)cc(O)c3c2=O)c(OC)cc1O [BRANDISIANIN E]	21.7	> 25		
COc1cc(-c2coc3cc(O)cc(O)c3c2=O)c(OC)cc1OCC=C(C)C [BRANDISIANIN A]	> 25	> 25		
COc1cc(-c2coc3c4c(cc(O)c3c2=O)OC(C)(C)C=C4)c(OC)cc1O	> 25	> 25		2.4
